Laboratory results published in publication PMC6506440 (Scientific Reports, 2013).
Where a SMILES comes first, the peptide text is derived from it.

Columns and labels:
[1] = Circular dichroism, percentage helicity; type: physicochemical; conditions: Percentage helicity derived using circular dichroism, peptide free in solution
Procedure, shortened: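 Peptides were N-terminally acetylated and C-terminally amidated, and HPLC-purified to >90% purity. Stapled variants carried an (i, i + 3) hydrocarbon linkage. Percentage helicity was derived from circular dichroism spectra.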

[2] = biological target: T1, Full-length human eIF4E (human, UniProt P06730 1-217); assay: SPR
T1 sequence (P06730 whole entry): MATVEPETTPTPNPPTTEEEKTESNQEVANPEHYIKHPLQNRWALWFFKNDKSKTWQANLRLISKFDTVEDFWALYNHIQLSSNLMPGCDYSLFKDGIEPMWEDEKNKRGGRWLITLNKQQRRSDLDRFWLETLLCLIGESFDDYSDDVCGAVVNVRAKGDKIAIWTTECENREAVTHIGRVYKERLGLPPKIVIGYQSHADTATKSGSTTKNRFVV

[3] = biological target: T1, Full-length human eIF4E; assay: fluorescence polarisation
[4] = biological target: T1, Full-length human eIF4E; assay: fluorescence polarisation; remark: listed apart in the source

`CC(=O)N[C@@H](CCCCN)C(=O)N[C@@H](CCCCN)C(=O)N[C@@H](CCCNC(=N)N)C(=O)N[C@@H](Cc1ccc(O)cc1)C(=O)N[C@@H](CO)C(=O)N[C@@H](CCCNC(=N)N)C(=O)N[C@@H](CCC(=O)O)C(=O)N[C@@H](Cc1ccccc1)C(=O)N[C@@H](CC(C)C)C(=O)N[C@@H](CC(C)C)C(=O)NCC(=O)N[C@@H](Cc1ccccc1)C(N)=O` [eIF4G^D5S] (Ac-KKRYSREFLLGF-NH2) gave a Helicity [1] of 0%.

Ac-KKRYSREFLLGF-NH2 [eIF4G^D5S peptide] showed a Kd [2] of 99.9 ± 6.2 nM and a Kd [3] of 195 ± 12.1 nM.

Ac-KKRYSRDFLLALQK(FAM)-NH2 [FAM labeled tracer peptide (KKRYSRDFLLALQK-(FAM))]: binds [4].
